From the array DNA melting data of Ke et al. (doi:10.1101/2024.01.08.574731) come the findings set out here.

The nature of data set [1]: melting temperature; fluorescence melt of hairpins on a sequencing array, two-state fit, raised by 9.35 °C to match UV melts. To be noted: sodium 0.088 M. The essentials:
(§1)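 With Cy3 and quencher oligos annealed, library hairpins on a sequenced MiSeq flow cell were imaged for Cy3 fluorescence in 50 mM Na-HEPES pH 8.0, 25 mM NaCl, in 2.5 °C steps up to 60 °C. Melting temperature and folding enthalpy were derived from bootstrapped two-state fits of signals normalised to pre-quench Cy3 and to control constructs. Four replicates were combined by inverse variance, with fitted temperatures raised by 9.35 °C to match UV melts.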

Data set [2] is described as follows: folding enthalpy; higher = less favourable; fluorescence melt of hairpins on a sequencing array, two-state fit. To be noted: sodium 0.088 M. The essentials: as §1

With GATCTAAGTATAGATC ((((((....)))))), the Tm in data set [1] is 37.9 °C. Besides, in data set [2], the folding enthalpy was -27.7 kcal/mol.
As for GATCTAATCCTAGATC ((((((....)))))), in data set [1], the Tm turned out to be 38.3 °C. In addition, the folding enthalpy in data set [2] was -25.6 kcal/mol.
On to GATCTAATGTTAGATC ((((((....)))))), for which the Tm in data set [1] amounted to 40.2 °C. The folding enthalpy in data set [2] was -34.3 kcal/mol.
For GATCTACAATTAGATC ((((((....)))))), the Tm in data set [1] is 35.6 °C. Moreover, the folding enthalpy in data set [2] was -21.3 kcal/mol.
The corresponding values for GATCTACATTAGATC ((((((...)))))) are 37.5 °C and -25 kcal/mol.
Turning to GATCTACCCCTAGATC ((((((....)))))), the Tm in data set [1] is 39.9 °C. Also, in data set [2], the folding enthalpy was -38.4 kcal/mol.
Take GATCTACCCTTAGATC ((((((....)))))): the Tm in data set [1] came to 41.8 °C. Also, in data set [2], the folding enthalpy was -35.6 kcal/mol.
The matching figures for GATCTACCGCTAGATC ((((((....)))))): 40 °C and -29.4 kcal/mol.
For the sequence GATCTACCGTTAGATC ((((((....)))))), the Tm in data set [1] stood at 37.8 °C. Further, in data set [2], the folding enthalpy is -30.5 kcal/mol.
On to GATCTACCTCTAGATC ((((((....)))))), for which, in data set [1], the Tm turned out to be 37.8 °C. In addition, the folding enthalpy in data set [2] was -36.3 kcal/mol.
Turning to GATCTACCTTTAGATC ((((((....)))))), in data set [1], the Tm amounted to 38.3 °C. For the same sequence, the folding enthalpy in data set [2] is -30.4 kcal/mol.
For the sequence GATCTACGCGTAGATC ((((((....)))))), in data set [1], the Tm was 55.5 °C. In addition, the folding enthalpy in data set [2] was -52.1 kcal/mol.
The matching figures for GATCTACGCTAGATC ((((((...)))))): 43.4 °C and -18.5 kcal/mol.
For the sequence GATCTACGTATAGATC ((((((....)))))), in data set [1], the Tm turned out to be 41.2 °C. In data set [2], the folding enthalpy is -33.8 kcal/mol.
The corresponding values for GATCTACTCATAGATC ((((((....)))))) are 41.7 °C and -35.5 kcal/mol.
The matching figures for GATCTACTGATAGATC ((((((....)))))): 39.3 °C and -28.8 kcal/mol.
For GATCTACTGCTAGATC ((((((....)))))), in data set [1], the Tm was found to be 40.1 °C. Moreover, the folding enthalpy in data set [2] is -26.1 kcal/mol.
The corresponding values for GATCTAGACATAGATC ((((((....)))))) are 47.9 °C and -35 kcal/mol.
The corresponding values for GATCTAGCCTAGATC ((((((...)))))) are 40.8 °C and -28.4 kcal/mol.
Regarding GATCTAGCGAAAGCTATC (((..(((....)))))), in data set [1], the Tm is 22.8 °C. Besides, in data set [2], the folding enthalpy was -10.5 kcal/mol.
Take GATCTAGCTTAGATC ((((((...)))))): in data set [1], the Tm came to 38.1 °C. Further, in data set [2], the folding enthalpy was -29.4 kcal/mol.
In the case of GATCTAGGACTAGATC ((((((....)))))), the Tm in data set [1] was determined as 47.4 °C. For the same sequence, the folding enthalpy in data set [2] is -39.7 kcal/mol.
As for GATCTAGGGCTAGATC ((((((....)))))), the Tm in data set [1] turned out to be 43.5 °C. In addition, the folding enthalpy in data set [2] was -32.9 kcal/mol.
Regarding GATCTAGGGTTAGATC ((((((....)))))), in data set [1], the Tm amounted to 37.4 °C. For the same sequence, the folding enthalpy in data set [2] is -28.4 kcal/mol.
The corresponding values for GATCTAGGTGTAGATC ((((((....)))))) are 42.9 °C and -31 kcal/mol.
As to GATCTAGGTTAGATC ((((((...)))))), the Tm in data set [1] came out at 39.2 °C. Further, the folding enthalpy in data set [2] was -28.5 kcal/mol.
For GATCTAGTAATAGATC ((((((....)))))), the Tm in data set [1] worked out at 47.9 °C. Besides, the folding enthalpy in data set [2] was -35.8 kcal/mol.
With GATCTAGTAGTAGATC ((((((....)))))), the Tm in data set [1] came out at 43.4 °C. The folding enthalpy in data set [2] is -29.1 kcal/mol.
The matching figures for GATCTATACTAGATC ((((((...)))))): 40.6 °C and -32.6 kcal/mol.
For GATCTATAGGTAGATC ((((((....)))))), in data set [1], the Tm came out at 42.2 °C. In addition, the folding enthalpy in data set [2] is -32.8 kcal/mol.
With GATCTATAGTTAGATC ((((((....)))))), the Tm in data set [1] stood at 39.4 °C. In addition, in data set [2], the folding enthalpy was -27.1 kcal/mol.
